{"source": "paper PMC6447837", "about": "(Cancer Science, 2019)", "key": {"SW1990": {"tested_on": "SW1990", "assay": "MTT antiviability assay", "type": "cell-based", "details": "Homo sapiens, SW1990, 72 h"}, "Src [1]": {"biological_target": "Src (Homo sapiens, UniProt P12931)", "sequence (P12931 whole entry)": "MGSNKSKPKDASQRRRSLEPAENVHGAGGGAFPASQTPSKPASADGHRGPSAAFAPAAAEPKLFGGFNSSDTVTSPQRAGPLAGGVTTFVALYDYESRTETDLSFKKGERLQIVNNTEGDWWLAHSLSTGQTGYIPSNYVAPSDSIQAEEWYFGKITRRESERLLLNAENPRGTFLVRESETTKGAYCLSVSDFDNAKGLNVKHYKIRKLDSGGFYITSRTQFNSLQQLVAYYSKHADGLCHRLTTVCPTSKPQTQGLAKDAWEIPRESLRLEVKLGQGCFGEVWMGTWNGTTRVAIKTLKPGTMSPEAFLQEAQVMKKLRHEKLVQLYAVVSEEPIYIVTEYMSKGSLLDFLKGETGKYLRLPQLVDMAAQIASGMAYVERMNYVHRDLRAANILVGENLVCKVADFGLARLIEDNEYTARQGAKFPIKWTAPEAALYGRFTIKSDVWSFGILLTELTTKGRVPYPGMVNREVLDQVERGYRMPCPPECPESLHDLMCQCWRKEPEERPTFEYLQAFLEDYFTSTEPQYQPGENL", "type": "cell-based", "details": "12 hours, western blot"}, "Capan‐2": {"tested_on": "Capan‐2", "assay": "MTT antiviability assay", "type": "cell-based", "details": "Homo sapiens, Capan-2, 72 h"}, "FOSL1": {"tested_on": "FOSL1", "assay": "Immunohistochemistry of xenograft tumor tissues", "type": "in vivo, NOD‐SCID mice", "details": "Aspc‐1 and Bxpc‐3 models; LY‐1816 and dasatinib 40 mg/kg/d p.o., gemcitabine 80 mg/kg/wk; IHC", "summary_of_the_method": "(§1)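 Six-week-old female NOD-SCID mice received 5 × 10⁶ to 1 × 10⁷ cells s.c. in the right flank. Treatment began at about 200 mm³. Test compound (40 mg/kg/d) was given once daily by oral gavage in 25% PEG400 plus 5% DMSO in water. Tumors were resected at the end of dosing. Frozen sections were immunostained and imaged by light microscopy.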"}, "Bxpc‐3 cells [2]": {"tested_on": "Bxpc‐3 cells", "assay": "Annexin V/PI apoptosis assay", "type": "cell-based, human", "details": "24 hours", "summary_of_the_method": "(§2)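 Cells were treated with a range of concentrations for 24 hours, washed with PBS, then stained with annexin V‑FITC and propidium iodide for 15 minutes in the dark. […] Early (annexin V) and late (PI) apoptotic cells are reported as percentages, mean of n = 3 with SD.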"}, "plc/prf/5": {"tested_on": "plc/prf/5", "details": "plc/prf/5, Hepatocarcinoma; ref Zhang et al (2016) 35; cited from earlier work"}, "MV4‐11": {"tested_on": "MV4‐11", "details": "MV4‐11, Leukemia; mean ± SD; ref Zhang et al (2016) 35; cited from earlier work"}, "COLO‐205": {"tested_on": "COLO‐205", "assay": "MTT antiviability assay", "type": "cell-based", "details": "Homo sapiens, COLO 205, 72 h"}, "Bxpc‐3 cells [3]": {"tested_on": "Bxpc‐3 cells", "assay": "Wound healing assay", "type": "cell-based, human", "details": "18 hours"}, "SMMC7721": {"tested_on": "SMMC7721", "details": "SMMC7721, Hepatocarcinoma; ref Zhang et al (2016) 35; cited from earlier work"}, "Aspc‐1 cells [4]": {"tested_on": "Aspc‐1 cells", "assay": "Transwell invasion assay", "type": "cell-based, human", "summary_of_the_method": "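Inserts were precoated with polymerized collagen type I. Cells were seeded on the insert bottom in serum‑free medium with serial dilutions of test compound or vehicle, with 10% FBS medium in the lower chamber. After one day, cells were stained with calcein‑AM and optical sections taken at 10‑μm intervals. Invasion was scored as cells moving >20 μm into collagen; n = 3, mean with SD.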"}, "RAMOS": {"tested_on": "RAMOS", "details": "Lymphoma, ref Zhang et al (2016) 35; cited from earlier work"}, "Aspc‐1 cells [5]": {"tested_on": "Aspc‐1 cells", "assay": "Annexin V/PI apoptosis assay", "type": "cell-based, human", "details": "24 hours", "summary_of_the_method": "as §2"}, "Fyn": {"biological_target": "Fyn (Homo sapiens, UniProt P06241)", "sequence (P06241 whole entry)": "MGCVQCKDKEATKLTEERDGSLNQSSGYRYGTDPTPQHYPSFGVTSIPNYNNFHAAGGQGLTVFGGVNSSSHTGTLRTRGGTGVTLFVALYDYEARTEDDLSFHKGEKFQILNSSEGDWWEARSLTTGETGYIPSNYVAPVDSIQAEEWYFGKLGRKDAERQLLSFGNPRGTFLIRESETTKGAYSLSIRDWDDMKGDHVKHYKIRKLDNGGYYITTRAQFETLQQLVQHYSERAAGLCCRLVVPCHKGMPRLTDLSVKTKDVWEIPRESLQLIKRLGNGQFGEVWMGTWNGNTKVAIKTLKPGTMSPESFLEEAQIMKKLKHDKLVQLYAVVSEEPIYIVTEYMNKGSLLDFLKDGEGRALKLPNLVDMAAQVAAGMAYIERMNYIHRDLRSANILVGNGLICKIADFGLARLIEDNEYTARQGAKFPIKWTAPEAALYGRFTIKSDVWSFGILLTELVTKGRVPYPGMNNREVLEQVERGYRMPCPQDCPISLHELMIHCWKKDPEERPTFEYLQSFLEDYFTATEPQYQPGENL", "assay": "Radiometric kinase IC50 assay", "type": "biochemical"}, "L929": {"tested_on": "L929", "details": "L929, Mouse fibroblast (normal cell line); ref Zhang et al (2016) 35; cited from earlier work"}, "LO2": {"tested_on": "LO2", "details": "LO2, Human hepatic cells (normal cell line); ref Zhang et al (2016) 35; cited from earlier work"}, "Src [6]": {"tested_on": "Src", "assay": "Immunohistochemistry of xenograft tumor tissues", "type": "in vivo, NOD‐SCID mice", "details": "Aspc‐1 and Bxpc‐3 models; LY‐1816 and dasatinib 40 mg/kg/d p.o., gemcitabine 80 mg/kg/wk; IHC"}, "PC‐9": {"tested_on": "PC‐9", "details": "PC‐9, Lung cancer; mean ± SD; ref Zhang et al (2016) 35; cited from earlier work"}, "STAT3": {"tested_on": "STAT3", "assay": "Immunohistochemistry of xenograft tumor tissues", "type": "in vivo, NOD‐SCID mice", "details": "Aspc‐1 and Bxpc‐3 models; LY‐1816 and dasatinib 40 mg/kg/d p.o., gemcitabine 80 mg/kg/wk; IHC", "summary_of_the_method": "as §1"}, "HL‐60": {"tested_on": "HL‐60", "details": "HL‐60, Acute myeloid leukemia; mean ± SD; ref Zhang et al (2016) 35; cited from earlier work"}, "MDA‐MB‐415": {"tested_on": "MDA‐MB‐415", "details": "MDA‐MB‐415, Breast cancer; ref Zhang et al (2016) 35; cited from earlier work"}, "Bxpc‐3 xenograft": {"tested_on": "Bxpc‐3 xenograft", "assay": "Subcutaneous xenograft model", "type": "in vivo, NOD‐SCID mice", "details": "Bxpc‐3 model", "summary_of_the_method": "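Female NOD‑SCID mice bearing s.c. right‑flank tumors (5 × 10⁶–1 × 10⁷ cells injected) were randomized at 100–200 mm³ (6–7 per group). They received test compound in 25% PEG400/5% DMSO/water by oral gavage once daily for 18 days, or vehicle. Tumors were measured by caliper every 3 days, with volume = length × width² × 0.5.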"}, "MCF‐7": {"tested_on": "MCF‐7", "assay": "MTT antiviability assay", "type": "cell-based", "details": "Homo sapiens, MCF7, 72 h"}, "205 other kinases": {"biological_target": "205 other kinases", "assay": "Radiometric kinase assay, remaining panel", "type": "biochemical, human", "details": "205 other kinases of the panel; did not show activity"}, "HPAF‐II": {"tested_on": "HPAF‐II", "assay": "MTT antiviability assay", "type": "cell-based", "details": "Homo sapiens, 72 h"}, "Aspc‐1 cells [7]": {"tested_on": "Aspc‐1 cells", "assay": "Colony formation assay", "type": "cell-based, human", "details": "14 days", "summary_of_the_method": "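Cells were seeded at 5000-8000 per well and treated with test compound the next day, from DMSO stocks diluted in medium. Medium with vehicle or compound was replaced every 4 days. Cells were then methanol-fixed and crystal violet-stained. Colonies of more than 50 cells were counted under an inverted microscope and expressed as a percentage of colony numbers. Mean of n = 3, with SD.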"}, "Lck": {"biological_target": "Lck (Homo sapiens, UniProt P06239)", "sequence (P06239 whole entry)": "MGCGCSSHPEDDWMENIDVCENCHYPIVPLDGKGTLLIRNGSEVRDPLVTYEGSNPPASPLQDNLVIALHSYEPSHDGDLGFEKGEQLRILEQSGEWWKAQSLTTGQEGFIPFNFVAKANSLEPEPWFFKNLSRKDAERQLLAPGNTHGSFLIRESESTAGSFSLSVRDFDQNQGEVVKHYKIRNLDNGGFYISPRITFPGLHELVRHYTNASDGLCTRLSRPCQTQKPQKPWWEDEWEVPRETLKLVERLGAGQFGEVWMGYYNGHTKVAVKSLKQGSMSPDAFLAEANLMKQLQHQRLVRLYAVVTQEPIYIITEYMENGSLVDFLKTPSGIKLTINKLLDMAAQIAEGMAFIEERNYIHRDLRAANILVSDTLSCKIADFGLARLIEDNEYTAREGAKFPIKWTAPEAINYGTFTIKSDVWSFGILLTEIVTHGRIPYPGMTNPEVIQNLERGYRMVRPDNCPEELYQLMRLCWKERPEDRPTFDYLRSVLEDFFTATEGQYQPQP", "assay": "Radiometric kinase IC50 assay", "type": "biochemical"}, "Bxpc‐3": {"tested_on": "Bxpc‐3", "assay": "MTT antiviability assay", "type": "cell-based", "details": "Homo sapiens, BXPC-3, 72 h"}, "HPAC": {"tested_on": "HPAC", "assay": "MTT antiviability assay", "type": "cell-based", "details": "Homo sapiens, 72 h"}}, "data": [{"compound": "Cc1ccc(NC(=O)c2ccc(C)c(C(F)(F)F)c2)cc1C#Cc1nn(C2CCC(O)CC2)c2ncnc(N)c12", "note": "(stereo not shown) [LY‐1816, N‐(3‐((4‐amino‐1‐(4‐hydroxycyclohexyl)‐1H‐pyrazolo[3,4‐d]pyrimidin‐3‐yl)ethynyl)‐4‐methylphenyl)‐4‐methyl‐3‐(trifluoromethyl)benzamide]", "values": [{"measurement": "IC50", "setting": "SW1990", "result": "0.042 ± 0.053", "unit": "µM"}, {"measurement": "phosphorylation of Src", "setting": "Src [1]; 10 PDAC cell lines", "result": "potently inhibited the phosphorylation of Src"}, {"measurement": "Src phosphorylation", "setting": "Src [1]; HT29 and HCT116 cells", "result": "relatively weak potency"}, {"measurement": "IC50", "setting": "Capan‐2", "result": "0.097 ± 0.014", "unit": "µM"}, {"measurement": "expression of FOSL1 in tumor tissues", "setting": "FOSL1", "result": "evidently reduced"}, {"measurement": "apoptosis (annexin V and PI‐positive populations)", "setting": "Bxpc‐3 cells [2]", "result": "significantly increased the annexin V and PI‐positive populations"}, {"measurement": "IC50", "setting": "plc/prf/5", "result": "~10", "unit": "µM"}, {"measurement": "IC50", "setting": "MV4‐11", "result": "0.138 ± 0.015", "unit": "µM"}, {"measurement": "IC50", "setting": "COLO‐205", "result": "0.017 ± 0.001", "unit": "µM"}, {"measurement": "cell migration", "setting": "Bxpc‐3 cells [3]", "result": "dose‐dependently reduced cell migration"}, {"measurement": "IC50", "setting": "SMMC7721", "result": "> 10", "unit": "µM"}, {"measurement": "cell invasion", "setting": "Aspc‐1 cells [4]", "result": "significantly suppressed the invasion"}, {"measurement": "IC50", "setting": "RAMOS", "result": "~10", "unit": "µM"}, {"measurement": "apoptosis (annexin V and PI‐positive populations)", "setting": "Aspc‐1 cells [5]", "result": "significantly increased the annexin V and PI‐positive populations"}, {"measurement": "IC50", "setting": "Fyn", "result": 0.006, "unit": "µM"}, {"measurement": "IC50", "setting": "L929", "result": "> 10", "unit": "µM"}, {"measurement": "IC50", "setting": "LO2", "result": "> 10", "unit": "µM"}, {"measurement": "phosphorylation of Src in tumor tissues", "setting": "Src [6]", "result": "evidently reduced the phosphorylation of Src and STAT3"}, {"measurement": "IC50", "setting": "PC‐9", "result": "0.152 ± 0.041", "unit": "µM"}, {"measurement": "phosphorylation of STAT3 in tumor tissues", "setting": "STAT3", "result": "evidently reduced the phosphorylation of Src and STAT3"}, {"measurement": "IC50", "setting": "HL‐60", "result": "0.031 ± 0.012", "unit": "µM"}, {"measurement": "IC50", "setting": "MDA‐MB‐415", "result": "~10", "unit": "µM"}, {"measurement": "tumor‐inhibition rate", "setting": "Bxpc‐3 xenograft; 40 mg/kg daily, orally, 18 days", "result": "> 90", "unit": "%"}, {"measurement": "antitumor activity", "setting": "Bxpc‐3 xenograft; LY‐1816 20 or 40 mg/kg/d p.o., dasatinib 40 mg/kg/d p.o., gemcitabine 80 mg/kg once a week", "result": "dose‐dependent tumor inhibitory activities"}, {"measurement": "IC50", "setting": "MCF‐7", "result": "> 10", "unit": "µM"}, {"measurement": "IC50", "setting": "205 other kinases", "result": "> 10", "unit": "µM"}, {"measurement": "IC50", "setting": "HPAF‐II", "result": "0.215 ± 0.031", "unit": "µM"}, {"measurement": "colony growth", "setting": "Aspc‐1 cells [7]", "result": "significantly inhibited the colony growth"}, {"measurement": "IC50", "setting": "Lck", "result": 0.014, "unit": "µM"}, {"measurement": "IC50", "setting": "Bxpc‐3", "result": "0.058 ± 0.011", "unit": "µM"}, {"measurement": "IC50", "setting": "HPAC", "result": "0.045 ± 0.004", "unit": "µM"}]}]}
